Data reported in ChEMBL document CHEMBL1154855 (Eur J Med Chem, 2010).
pEC50, pIC50: −log10 of the molar value. In brackets after ≈: the same amount, converted by molar mass.

How the values were obtained:
[1] = test system: Human immunodeficiency virus 2; assay: Antiviral activity against HIV2 ROD infected in human MT4 cells assessed as protection from virus-induced cytopathogenicity after 5 days by MTT assay; format: functional, organism-based; conditions: Human immunodeficiency virus 2, ISOLATE ROD, MT4, 120 h
Procedure, shortened: (§1)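 MT-4 cells at 3 × 10^4 per well were infected with HIV (IIIB or ROD) at 50% cell culture infective doses. Graded compound concentrations were added immediately after infection. Plates were incubated for 5 days at 37 °C and viable cells were counted by MTT.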

[2] = test system: Punta Toro virus; assay: Antiviral activity against Punta Toro virus infected in african green monkey Vero cells assessed as protection from virus-induced cytopathogenicity by MTT assay; format: functional, organism-based
[3] = test system: Human alphaherpesvirus 1; assay: Antiviral activity against Herpes simplex virus 1 KOS infected in HEL cells assessed as protection from virus-induced cytopathogenicity after 2 to 3 days by MTT assay; format: functional, organism-based; conditions: Human alphaherpesvirus 1, KOS
[4] = test system: Influenza B virus; assay: Antiviral activity against Influenza B virus infected in MDCK cells assessed as protection from virus-induced cytopathogenicity after 6 to 7 days by MTT assay; format: functional, organism-based
[5] = test system: Felid alphaherpesvirus 1; assay: Antiviral activity against Feline herpesvirus infected in cat CRFK cells assessed as protection from virus-induced cytopathogenicity by MTT assay; format: functional, organism-based; conditions: Felid alphaherpesvirus 1, CRFK
[6] = test system: Respiratory syncytial virus; assay: Antiviral activity against Respiratory syncytial virus infected in human HeLa cells assessed as protection from virus-induced cytopathogenicity after 4 days by MTT assay; format: functional, organism-based; conditions: 96 h
[7] = test system: Escherichia coli; assay: Antibacterial activity against Escherichia coli after 24 hrs by broth microdilution method; format: functional
Procedure, shortened: (§2)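 Clinical isolates. Each dilution received 100 μl of 0.5 McFarland fresh culture. Solvent (DMSO), growth and standard controls were included. Tubes were incubated at 37 °C for 24 h. MIC is the highest dilution showing no turbidity. Tests were run in triplicate, with at least two repetitions.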

[8] = test system: Feline coronavirus; assay: Antiviral activity against Feline coronavirus infected in cat CRFK cells assessed as protection from virus-induced cytopathogenicity by MTT assay; format: functional, organism-based; conditions: Alphacoronavirus 1, CRFK
[9] = test system: Coxsackievirus B4; assay: Antiviral activity against Human coxsackievirus B4 infected in african green monkey Vero cells assessed as protection from virus-induced cytopathogenicity after 2 days by MTT assay; format: functional, organism-based; conditions: Enterovirus B, 48 h
[10] = test system: Proteus mirabilis; assay: Antibacterial activity against Proteus mirabilis after 24 hrs by broth microdilution method; format: functional; procedure, shortened: as §2
[11] = test system: Vero; assay: Cytotoxicity against Sindbis virus infected african green monkey Vero cells by trypan blue exclusion method; format: cell-based; conditions: chlorocebus sabaeus, vero
Procedure, shortened: (§3)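 Uninfected confluent cultures were run in parallel with the infected cultures. Medium was replaced by 1 ml maintenance medium with serial compound concentrations; cell controls received no compound. Cultures were incubated at 37 °C. After 2 and 7 days, compound was withdrawn and viability was determined by trypan blue exclusion.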

[12] = Cytotoxicity against Feline herpesvirus infected cat CRFK cells by trypan blue exclusion method; format: cell-based, Felis catus; conditions: crfk; procedure, shortened: as §3
[13] = test system: Human alphaherpesvirus 2; assay: Antiviral activity against Herpes simplex virus 2 G infected in HEL cells assessed as protection from virus-induced cytopathogenicity after 2 to 3 days by MTT assay; format: functional, organism-based; conditions: Human alphaherpesvirus 2, strain G
[14] = test system: Influenza A virus; assay: Antiviral activity against Influenza A virus H3N2 infected in MDCK cells assessed as protection from virus-induced cytopathogenicity after 6 to 7 days by MTT assay; format: functional, organism-based
[15] = test system: HeLa; assay: Cytotoxicity against Respiratory syncytial virus infected human HeLa cells by trypan blue exclusion method; format: cell-based; conditions: hela; procedure, shortened: as §3
[16] = test system: Vero; assay: Cytotoxicity against PIV 3 infected african green monkey Vero cells by trypan blue exclusion method; format: cell-based; conditions: chlorocebus sabaeus, vero; procedure, shortened: as §3
[17] = test system: HEL; assay: Cytotoxicity against Herpes simplex virus 1 KOS infected HEL cells by trypan blue exclusion method; format: cell-based; conditions: human, hel; procedure, shortened: as §3
[18] = test system: Sindbis virus; assay: Antiviral activity against Sindbis virus infected in african green monkey Vero cells assessed as protection from virus-induced cytopathogenicity after 2 to 3 days by MTT assay; format: functional, organism-based
[19] = test system: Klebsiella pneumoniae; assay: Antibacterial activity against Klebsiella pneumoniae after 24 hrs by broth microdilution method; format: functional; procedure, shortened: as §2
[20] = test system: Human alphaherpesvirus 1; assay: Antiviral activity against acyclovir-sensitive Herpes simplex virus 1 KOS infected in HEL cells assessed as protection from virus-induced cytopathogenicity after 2 to 3 days by MTT assay; format: functional, organism-based; conditions: Human alphaherpesvirus 1, KOS
[21] = Cytotoxicity against HIV1 3B-infected human MT4 cells by MTT assay; format: cell-based; conditions: MT4 cells infected with HIV-1 3B
Procedure, shortened: (§4)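 MT-4 cells (3 × 10^4 per well) were cultured in microdilution trays with various concentrations of compound, then incubated 5 days at 37 °C, and viable cell number was read by MTT.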

[22] = Cytotoxicity against HIV2 ROD infected human MT4 cells by MTT assay; format: cell-based; conditions: MT4 cells infected with HIV-2 ROD; procedure, shortened: as §4
[23] = test system: Streptococcus viridans; assay: Antibacterial activity against Streptococcus viridans after 24 hrs by broth microdilution method; format: functional; procedure, shortened: as §2
[24] = test system: Vero; assay: Cytotoxicity against Human coxsackievirus B4 infected african green monkey Vero cells by trypan blue exclusion method; format: cell-based; conditions: chlorocebus sabaeus, vero; procedure, shortened: as §3
[25] = test system: HEL; assay: Cytotoxicity against acyclovir-sensitive Herpes simplex virus 1 KOS infected HEL cells by trypan blue exclusion method; format: cell-based; conditions: human; procedure, shortened: as §3
[26] = test system: MDCK; assay: Cytotoxicity against Influenza B virus infected MDCK cells by trypan blue exclusion method; format: cell-based, Canis lupus familiaris; conditions: dog
[27] = test system: Influenza A virus; assay: Antiviral activity against Influenza A virus H1N1 infected in MDCK cells assessed as protection from virus-induced cytopathogenicity after 6 to 7 days by MTT assay; format: functional, organism-based
[28] = test system: HEL; assay: Cytotoxicity against Vaccinia virus infected HEL cells by trypan blue exclusion method; format: cell-based; conditions: human, hel; procedure, shortened: as §3
[29] = test system: HEL; assay: Cytotoxicity against Herpes simplex virus 2 G infected HEL cells by trypan blue exclusion method; format: cell-based; conditions: human, hel; procedure, shortened: as §3
[30] = test system: Coxsackievirus B4; assay: Antiviral activity against Human coxsackievirus B4 infected in human HeLa cells assessed as protection from virus-induced cytopathogenicity after 2 days by MTT assay; format: functional, organism-based; conditions: Enterovirus B, 48 h
[31] = test system: Vesicular stomatitis virus; assay: Antiviral activity against VSV infected in HEL cells assessed as protection from virus-induced cytopathogenicity after 1 to 2 days by MTT assay; format: functional, organism-based
[32] = test system: HeLa; assay: Cytotoxicity against VSV infected human HeLa cells by trypan blue exclusion method; format: cell-based; conditions: hela; procedure, shortened: as §3
[33] = test system: Vero; assay: Cytotoxicity against Reovirus 1 infected african green monkey Vero cells by trypan blue exclusion method; format: cell-based; conditions: chlorocebus sabaeus, vero; procedure, shortened: as §3
[34] = test system: Human respirovirus 3; assay: Antiviral activity against PIV 3 infected in african green monkey Vero cells assessed as protection from virus-induced cytopathogenicity after 6 to 7 days by MTT assay; format: functional, organism-based; conditions: Human respirovirus 3, Vero
[35] = test system: Mammalian orthoreovirus 1; assay: Antiviral activity against Reovirus 1 infected in african green monkey Vero cells assessed as protection from virus-induced cytopathogenicity after 6 to 7 days by MTT assay; format: functional, organism-based; conditions: Mammalian orthoreovirus 1, Vero
[36] = test system: HEL; assay: Cytotoxicity against VSV infected HEL cells by trypan blue exclusion method; format: cell-based; conditions: human, hel; procedure, shortened: as §3
[37] = test system: Human immunodeficiency virus 1; assay: Antiviral activity against HIV1 3B-infected in human MT4 cells assessed as protection from virus-induced cytopathogenicity after 5 days by MTT assay; format: functional, organism-based; conditions: Human immunodeficiency virus 1, 3B, MT4, 120 h; procedure, shortened: as §1
[38] = test system: HeLa; assay: Cytotoxicity against Human coxsackievirus B4 infected human HeLa cells by trypan blue exclusion method; format: cell-based; conditions: hela; procedure, shortened: as §3
[39] = test system: Vesicular stomatitis virus; assay: Antiviral activity against VSV infected in human HeLa cells assessed as protection from virus-induced cytopathogenicity after 1 to 2 days by MTT assay; format: functional, organism-based
[40] = Escherichia coli, 24 h, read-out: MIC
[41] = Proteus mirabilis, 24 h, read-out: MIC
[42] = Klebsiella pneumoniae, 24 h, read-out: MIC
[43] = Streptococcus viridans, 24 h, read-out: MIC

Compound | pIC50 [1] | pEC50 [2] | pEC50 [4] | pEC50 [6] | MIC [7, 40] | pEC50 [8] | MIC [10, 41] | pEC50 [13] | pEC50 [14] | CC50 [17] | pEC50 [18] | MIC [19, 42] | CC50 [21] | CC50 [22] | MIC [23, 43] | CC50 [25] | pEC50 [27] | CC50 [28] | CC50 [29] | pEC50 [31] | other results
COc1cc(/C=C/C(=O)CC(=O)/C=C/c2ccc(OC(=O)CCC(NC(=O)c3ccc(NCc4cnc5nc(N)[nH]c(=O)c5n4)cc3)C(=O)O)c(OC)c2)ccc1OC(=O)CCC(NC(=O)c1ccc(NCc2cnc3nc(N)[nH]c(=O)c3n2)cc1)C(=O)O (centres undefined) | 7.34 | < 7.09 | < 7.09 | < 7.09 | 0.27 µM (≈ 0.328 µg/mL) | < 7.52 | 0.54 µM (≈ 0.656 µg/mL) | < 7.09 | < 7.09 | > 82 nM | < 7.09 | 0.27 µM (≈ 0.328 µg/mL) | > 36 nM | > 46 nM | 0.27 µM (≈ 0.328 µg/mL) | > 82 nM | < 7.09 | > 82 nM | > 82 nM | < 7.09 | pEC50 [3]: < 7.09; pEC50 [5]: < 7.52; pEC50 [9]: < 7.09; CC50 [11]: > 82 nM; CC50 [12]: 11 nM; CC50 [15]: > 82 nM; CC50 [16]: > 82 nM; pEC50 [20]: < 7.09; CC50 [24]: > 82 nM; CC50 [26]: 82 nM; pEC50 [30]: < 7.09; CC50 [32]: > 82 nM; CC50 [33]: > 82 nM; pEC50 [34]: < 7.09; pEC50 [35]: < 7.09; CC50 [36]: > 82 nM; pIC50 [37]: 7.44; CC50 [38]: > 82 nM; pEC50 [39]: < 7.09
O=c1[nH]c(=O)n([C@H]2C[C@H](O)[C@@H](CO)O2)cc1/C=C/Br [BRIVUDINE] |  |  |  |  |  |  |  |  |  | > 250000 nM |  |  |  |  |  | > 250000 nM |  | > 250000 nM | > 250000 nM | < 3.60 | CC50 [36]: > 250000 nM
CC1(C)S[C@@H]2[C@H](NC(=O)[C@H](N)c3ccccc3)C(=O)N2[C@H]1C(=O)O [AMPICILLIN TRIHYDRATE] |  |  |  |  | 1.23 µM |  | 1.23 µM |  |  |  |  | 0.6 µM |  |  | > 2.47 µM |  |  |  |  |  | 
CCCCCCCCCC(=O)Oc1ccc(/C=C/C(=O)CC(=O)/C=C/c2ccc(OC(=O)CCCCCCCCC)c(OC)c2)cc1OC | 7.10 | < 6.83 | < 6.83 | < 6.83 |  | < 7.54 |  | < 6.83 | < 6.83 |  | < 6.83 |  | > 81 nM | > 79 nM |  |  | < 6.83 |  |  | < 6.83 | pEC50 [34]: < 6.83; pEC50 [35]: < 6.83; pIC50 [37]: 7.09; pEC50 [39]: 6.83
GENTAMICIN SULFATE |  |  |  |  |  |  |  |  |  |  |  |  |  |  |  |  |  |  |  |  | MIC [7]: > 1.73 µM; MIC [10]: > 1.73 µM; MIC [19]: > 1.73 µM; MIC [23]: > 1.73 µM
